Results published in ChEMBL document CHEMBL4706645, “The discovery of novel small molecule allosteric activators of aldehyde dehydrogenase 2” (Eur J Med Chem, 2021).
Activity calls are given as the source filed them. The calls are words filed in the database; no cut-off is given here.

What was measured:
[1] = target: T1, Aldehyde dehydrogenase, mitochondrial (Homo sapiens) (UniProt P05091); assay: Allosteric activation of recombinant human full-length ALDH2 (18 to 517 residues) expressed in Escherichia coli at 100 uM using acetaldehyde as substrate measured after 3 hrs in presence of NAD+ by […] relative to Alda-1
T1 sequence (whole entry): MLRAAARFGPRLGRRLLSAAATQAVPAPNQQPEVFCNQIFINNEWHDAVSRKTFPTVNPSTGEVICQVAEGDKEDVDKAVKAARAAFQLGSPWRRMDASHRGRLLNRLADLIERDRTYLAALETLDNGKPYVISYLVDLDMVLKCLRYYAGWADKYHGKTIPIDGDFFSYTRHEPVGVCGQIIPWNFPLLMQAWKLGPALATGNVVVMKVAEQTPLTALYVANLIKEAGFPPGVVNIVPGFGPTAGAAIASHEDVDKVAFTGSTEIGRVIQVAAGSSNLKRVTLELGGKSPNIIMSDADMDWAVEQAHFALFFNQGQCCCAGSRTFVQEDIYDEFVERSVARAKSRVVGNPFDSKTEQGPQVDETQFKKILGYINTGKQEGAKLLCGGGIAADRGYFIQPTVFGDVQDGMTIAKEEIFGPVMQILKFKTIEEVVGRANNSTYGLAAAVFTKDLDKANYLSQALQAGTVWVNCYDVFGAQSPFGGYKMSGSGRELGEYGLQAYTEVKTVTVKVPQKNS
Procedure, shortened: (§1)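 Read-out is absorbance at 450 nm, taken at room temperature. Starting concentrations are 5 mg/ml ALDH2, 25 mM acetaldehyde and 1 mM NAD+. Activity is the change in absorbance per minute (SlopeOD450). Maximum fold activation is calculated from ALDH2 activity with compound and corrected by the activity of the Alda-1 reference.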

[2] = target: T2, Aldehyde dehydrogenase, mitochondrial (Homo sapiens, UniProt P05091); assay: Allosteric activation of recombinant human full-length ALDH2 (18 to 517 residues) expressed in Escherichia coli using acetaldehyde as substrate measured after 3 hrs in presence of NAD+ by […]; procedure, shortened: as §1
T2 sequence (P05091 whole entry): T1 sequence (whole entry)

Rattus norvegicus [3] = assay: Protection against middle cerebral artery occlusion-induced Sprague-Dawley rat model of ischemic stroke-like event assessed as reduction in brain infarct size at 64 ug, icv pretreated for 5 mins followed by MCAO surgery for 2 hrs and subsequent reperfusion for 24 hrs by TCC staining based assay relative to control; format: functional; parameters: scale not given: the % may be the effect or the level left; settings: dose 64 µg; time 26.0833 hrs; 26.08 h
Rattus norvegicus [4] = assay: Protection against middle cerebral artery occlusion-induced Sprague-Dawley rat model of ischemic stroke-like event assessed as reduction in brain infarct size at 50 ug, icv pretreated for 5 mins followed by MCAO surgery for 2 hrs and subsequent reperfusion for 24 hrs by TCC staining based assay; format: functional, organism-based; settings: dose 50.0 µg, time 26.08333 hrs

| SMILES | fold change (FC) ([1]; filed as activator) | fold change (FC) [1] | further results |
| --- | --- | --- | --- |
| COc1ccc(CNc2ccc(N3CCOCC3)c(C(=O)NCC3CCCC3)c2)cc1F | 51% | – | – |
| COc1ccc(CNc2ccc(N3CCOCC3)c(C(=O)NCC3CC3)c2)cc1F | 104% | – | EC50 [2]: 17.9 µM; Activity (Rattus norvegicus [3]): 70% |
| O=C(O)c1cc(NCc2ccc3c(c2)OCO3)ccc1N1CCOCC1 | – | 23% | – |
| O=C(NCc1ccc2c(c1)OCO2)c1c(Cl)cccc1Cl | – | – | Activity (Rattus norvegicus [4]): Active; EC50 [2]: 4.3 µM |
| COc1ccc(CNc2ccc(N3CCC(F)CC3)c(C(=O)NCC3CC3)c2)cc1F | – | inactive | – |
| COc1ccc(CNc2ccc(N3CCC(O)CC3)c(C(=O)NCC3CC3)c2)cc1F | 80% | – | – |
| COc1ccc(CN(C(C)=O)c2ccc(N3CCOCC3)c(C(=O)NCC3(O)CC3)c2)cc1F | – | inactive | – |
| COc1ccc(CNc2ccc(N3CCOCC3)c(C(=O)N3CCCCC3)c2)cc1F | 66% | – | – |
| COc1ccc(CNc2ccc(N3CCOCC3)c(C(=O)NCC(C)(C)F)c2)cc1F | 101% | – | – |
| CNC(=O)c1cc(NCc2ccc(OC)c(F)c2)ccc1N1CCOCC1 | 52% | – | – |
| COc1ccc(CNc2ccc(N3CCOCC3)c(C(=O)NCC(C)(C)C)c2)cc1F | 59% | – | – |
| COc1ccc(CNc2ccc(N3CCOCC3)c(C(=O)NC3CC3)c2)cc1F | 94% | – | – |
| CCOC(=O)c1cc(NCc2ccc3c(c2)OCO3)ccc1N1CCOCC1 | 64% | – | – |
| COc1ccc(CNc2ccc(N3CCOCC3)c(C(=O)NCC3CCC3)c2)cc1F | 41% | – | – |
| COc1ccc(CN(C(C)=O)c2ccc(N3CCOCC3)c(C(=O)NCC(C)(C)O)c2)cc1F | – | inactive | – |
| COc1ccc(CNc2ccc(N3CCOCC3)c(C(=O)NCC(C)C)c2)cc1F | 92% | – | – |
| COc1ccc(CN(C)c2ccc(N3CCOCC3)c(C(=O)NCC3CC3)c2)cc1F | – | inactive | – |
| COc1ccc(CNc2ccc(N3CCC(F)(F)CC3)c(C(=O)NCC3CC3)c2)cc1F | – | 12% | – |
| COc1ccc(CNc2ccc(N3CCOCC3)c(C(=O)NCC3CCCCC3)c2)cc1F | 80% | – | – |
| Clc1cc(NCc2ccc3c(c2)OCO3)ccc1N1CCOCC1 | – | inactive | – |
| COc1ccc(CNc2ccc(N3CCOCC3)c(C(=O)NCC3(O)CC3)c2)cc1F | 97% | – | – |
| COc1ccc(CNc2ccc(N3CCOCC3)c(C(=O)NCC(C)(C)O)c2)cc1F | 120% | – | – |

Continued, in another order:

| fold change (FC) ([1]; filed as activator) | fold change (FC) [1] | SMILES | further results |
| --- | --- | --- | --- |
| 53% | – | COc1ccc(CNc2ccc(C3CCOCC3)c(C(=O)NCC3CC3)c2)cc1F | – |
| – | inactive | Fc1ccc(NCc2ccc3c(c2)OCO3)cc1 | – |
| – | inactive | COc1ccc(C(=O)Nc2ccc(N3CCOCC3)c(C(=O)NCC3CC3)c2)cc1F | – |
| 63% | – | CCNC(=O)c1cc(NCc2ccc(OC)c(F)c2)ccc1N1CCOCC1 | – |
| – | inactive | O=C(O)c1cc(NCc2ccc3c(c2)OCO3)ccc1Cl | – |
| – | inactive | COc1ccc(CNc2ccc(N3CCCCC3)c(C(=O)NCC3CC3)c2)cc1F | – |
| – | 3% | COc1ccc(CNc2ccc(-c3ccccc3)c(C(=O)NCC3CC3)c2)cc1F | – |
| – | 6% | O=C(CCC(=O)OCC(=O)c1ccccc1Cl)Nc1ccc(Cl)cc1 | – |
| – | 9% | O=C(O)c1cc(NCc2ccc(Cl)c(Cl)c2)ccc1N1CCOCC1 | – |
| 56% | – | COc1ccc(CNc2cccc(C(=O)NCC3CC3)c2)cc1F | – |
| – | inactive | Clc1ccc(NCc2ccc3c(c2)OCO3)cc1Cl | – |
| 97% | – | CCCNC(=O)c1cc(NCc2ccc(OC)c(F)c2)ccc1N1CCOCC1 | – |
